The source made the active and inactive calls. The rule behind the calls is not given here.
Columns and labels:
[1] = Cytotoxicity against human HepG2 cells after 72 hrs by CCK-8 assay; format: functional, cell-based; conditions: HepG2, 72 h
How it was run: (§1)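 Cells kept in RPMI 1640 with 10% heat-inactivated fetal calf serum and 1% streptomycin/penicillin at 37 °C, 5% CO2. After compound exposure, CCK-8 was added and cells were incubated 4 h at 37 °C, then absorbance was read at 450 nm. Viability is relative to untreated cells (100%). IC50 comes from nonlinear regression, mean of three separate determinations. Single-concentration screen at 20 µM.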

[2] = Cytotoxicity against human SW480 cells assessed as growth inhibition at 20 uM after 72 hrs by CCK-8 assay; format: functional; conditions: SW480, 72 h, read-out: GI; how it was run: as §1
[3] = tested on: HCT-116; experiment: Induction of apoptosis in human HCT116 cells assessed as early apoptotic cells at 0.1 uM after 48 hrs by Annexin V-FITC/propidium iodide staining based flow cytometry (reference value: 3.8%); format: functional
How it was run: (§2)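 HCT116 seeded at 2×10^5 cells/well, cultured 6 h, then treated 48 h at 0.1, 0.5, 1, 4, 8 or 16 µM; DMSO (0.1%) served as vehicle. Cells washed twice in cold PBS, resuspended in binding buffer with FITC Annexin V and PI for 15 min at RT in the dark, diluted, and run on flow cytometry within 1 h.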

[4] = tested on: HCT-116; experiment: Induction of apoptosis in human HCT116 cells assessed as necrotic cells at 4 uM after 48 hrs by Annexin V-FITC/propidium iodide staining based flow cytometry (reference value: 0.8%); format: functional
[5] = tested on: HCT-116; experiment: Induction of apoptosis in human HCT116 cells assessed as late apoptotic cells at 16 uM after 48 hrs by Annexin V-FITC/propidium iodide staining based flow cytometry (reference value: 6.7%); format: functional
[6] = tested on: HCT-116; experiment: Induction of apoptosis in human HCT116 cells assessed as increase in Bax protein level after 9 hrs by Western blot method; format: functional, cell-based
How it was run: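 HCT116 cells plated at 4 × 10⁵ cells/well in six-well plates. Incubated with or without compound for 9 h, then proteins extracted. Lysates resolved by 12% SDS-PAGE and immunoblotted with anti-Bax and anti-Bcl-2 antibodies.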

[7] = Cytotoxicity against human HCT116 cells after 72 hrs by CCK-8 assay; format: functional, cell-based; conditions: HCT-116, 72 h; how it was run: as §1
[8] = Cytotoxicity against human HL60 cells after 72 hrs by CCK-8 assay; format: functional, cell-based; conditions: HL-60, 72 h; how it was run: as §1
[9] = tested on: HCT-116; experiment: Induction of apoptosis in human HCT116 cells assessed as necrotic cells at 0.1 uM after 48 hrs by Annexin V-FITC/propidium iodide staining based flow cytometry (reference value: 0.8%); format: functional
[10] = Cell cycle arrest in human HCT116 cells assessed as S phase accumulation at 1 uM after 48 hrs by Annexin V-FITC/propidium iodide staining based flow cytometry (reference value: 28.43%); format: functional; conditions: HCT-116
[11] = Cytotoxicity against human MDA-MB-231 cells after 72 hrs by CCK-8 assay; format: functional, cell-based; conditions: MDA-MB-231, 72 h; how it was run: as §1
[12] = Cytotoxicity against human SK-BR-3 cells assessed as growth inhibition at 20 uM after 72 hrs by CCK-8 assay; format: functional; conditions: SK-BR-3, 72 h, read-out: GI; how it was run: as §1
[13] = Cell cycle arrest in human HCT116 cells assessed as S phase accumulation at 2 uM after 48 hrs by Annexin V-FITC/propidium iodide staining based flow cytometry (reference value: 28.43%); format: functional; conditions: HCT-116
[14] = Cytotoxicity against human SW480 cells after 72 hrs by CCK-8 assay; format: functional, cell-based; conditions: SW480, 72 h; how it was run: as §1
[15] = Cell cycle arrest in human HCT116 cells assessed as sub-G1 phase accumulation at 0.1 uM after 48 hrs by Annexin V-FITC/propidium iodide staining based flow cytometry (reference value: 4.36%); format: functional; conditions: HCT-116
[16] = Cell cycle arrest in human HCT116 cells assessed as S phase accumulation at 3 uM after 48 hrs by Annexin V-FITC/propidium iodide staining based flow cytometry (reference value: 28.43%); format: functional; conditions: HCT-116
[17] = Cell cycle arrest in human HCT116 cells assessed as G1 phase accumulation at 0.1 uM after 48 hrs by Annexin V-FITC/propidium iodide staining based flow cytometry (reference value: 40.83%); format: functional; conditions: HCT-116
[18] = tested on: HCT-116; experiment: Induction of apoptosis in human HCT116 cells assessed as necrotic cells at 1 uM after 48 hrs by Annexin V-FITC/propidium iodide staining based flow cytometry (reference value: 0.8%); format: functional
[19] = tested on: HCT-116; experiment: Induction of apoptosis in human HCT116 cells assessed as early apoptotic cells at 1 uM after 48 hrs by Annexin V-FITC/propidium iodide staining based flow cytometry (reference value: 3.8%); format: functional; how it was run: as §2
[20] = tested on: HCT-116; experiment: Induction of apoptosis in human HCT116 cells assessed as live cells at 0.5 uM after 48 hrs by Annexin V-FITC/propidium iodide staining based flow cytometry (reference value: 88.7%); format: functional
[21] = tested on: HCT-116; experiment: Induction of apoptosis in human HCT116 cells assessed as early apoptotic cells at 4 uM after 48 hrs by Annexin V-FITC/propidium iodide staining based flow cytometry (reference value: 3.8%); format: functional; how it was run: as §2
[22] = Cytotoxicity against human L02 cells assessed as growth inhibition at 20 uM after 72 hrs by CCK-8 assay; format: toxicity, cell-based; conditions: read-out: GI; how it was run: as §1
[23] = tested on: HCT-116; experiment: Induction of apoptosis in human HCT116 cells assessed as late apoptotic cells at 0.5 uM after 48 hrs by Annexin V-FITC/propidium iodide staining based flow cytometry (reference value: 6.7%); format: functional
[24] = tested on: HCT-116; experiment: Induction of apoptosis in human HCT116 cells assessed as late apoptotic cells at 1 uM after 48 hrs by Annexin V-FITC/propidium iodide staining based flow cytometry (reference value: 6.7%); format: functional
[25] = Cytotoxicity against human Saos2 cells assessed as growth inhibition at 20 uM after 72 hrs by CCK-8 assay; format: functional; conditions: SAOS-2, 72 h, read-out: GI; how it was run: as §1
[26] = Antitumor activity against human HepG2 cells assessed as growth inhibition at 20 uM after 72 hrs by CCK-8 assay; format: functional; conditions: HepG2, 72 h, read-out: GI; how it was run: as §1
[27] = Cell cycle arrest in human HCT116 cells assessed as sub-G1 phase accumulation at 2 uM after 48 hrs by Annexin V-FITC/propidium iodide staining based flow cytometry (reference value: 4.36%); format: functional; conditions: HCT-116
[28] = Cell cycle arrest in human HCT116 cells assessed as G2/M phase accumulation at 0.5 uM after 48 hrs by Annexin V-FITC/propidium iodide staining based flow cytometry (reference value: 25.3%); format: functional; conditions: HCT-116
[29] = tested on: HCT-116; experiment: Induction of apoptosis in human HCT116 cells assessed as live cells at 16 uM after 48 hrs by Annexin V-FITC/propidium iodide staining based flow cytometry (reference value: 88.7%); format: functional
[30] = Cell cycle arrest in human HCT116 cells assessed as sub-G1 phase accumulation at 3 uM after 48 hrs by Annexin V-FITC/propidium iodide staining based flow cytometry (reference value: 4.36%); format: functional; conditions: HCT-116
[31] = Cell cycle arrest in human HCT116 cells assessed as G2/M phase accumulation at 0.1 uM after 48 hrs by Annexin V-FITC/propidium iodide staining based flow cytometry (reference value: 25.3%); format: functional; conditions: HCT-116
[32] = Cell cycle arrest in human HCT116 cells assessed as G1 phase accumulation at 2 uM after 48 hrs by Annexin V-FITC/propidium iodide staining based flow cytometry (reference value: 40.83%); format: functional; conditions: HCT-116

SMILES: CC(C)(C)OC(=O)/C=C1/C(=O)Nc2ccccc21
- IC50 [1]: 4640 nM
- inhibition of growth at 20 µM [2]: 78.1%
- Activity [3]: 3.2%
- Activity [4]: 0.7%
- Activity [5]: 69.1%
- Activity [6]: Active
- IC50 [7]: 2640 nM
- IC50 [8]: 2450 nM
- Activity [9]: 0.6%
- Activity [10]: 34.3%
- IC50 [11]: 2520 nM
- inhibition of growth at 20 µM [12]: 87.3%
- Activity [13]: 25.2%
- IC50 [14]: 5680 nM
- Activity [15]: 1.27%
- Activity [16]: 30.1%
- Activity [17]: 40.8%
- Activity [18]: 1.3%
- Activity [19]: 2.6%
- Activity [20]: 89%
- Activity [21]: 3.6%
- inhibition at 72 h, 20 µM [22]: 64.1%
- Activity [23]: 7.5%
- Activity [24]: 9.1%
- inhibition of growth at 20 µM [25]: 83.3%
- inhibition of growth at 20 µM [26]: 86.1%
- Activity [27]: 3.42%
- Activity [28]: 27.4%
- Activity [29]: 26.1%
- Activity [30]: 5.11%
- Activity [31]: 20.6%
- Activity [32]: 40.9%
